According to ChEMBL document CHEMBL1139826, “Synthesis, biological activity, and SAR of antimycobacterial 2- and 8-substituted 6-(2-furyl)-9-(p-methoxybenzyl)purines” (Bioorg Med Chem, 2007):
Converted amounts (≈) assume the structure as drawn.

Experiments:
[1] = system: Mycobacterium tuberculosis; assay: Antimicrobial activity against Mycobacterial tuberculosis ATCC 27294 at […]; assay type: functional
[2] = Selectivity index, ratio of IC50 for Vero cells to MIC of Mycobacterium tuberculosis H37Rv; assay type: functional
[3] = system: Staphylococcus aureus; assay: Antimicrobial activity against Staphylococcus aureus ATCC 25923; assay type: functional
[4] = system: Escherichia coli; assay: Antimicrobial activity against Escherichia coli ATCC 25922; assay type: functional
[5] = system: Vero; assay: Cytotoxicity against Vero cells; assay type: cell-based; details: Chlorocebus sabaeus
How it was run: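 IC50 was measured in VERO mammalian cells, and only for compounds that met the M. tuberculosis MIC cutoff for follow-up. A selectivity index was then calculated as the VERO IC50 divided by the Mtb MIC.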

| Compound | inhibition at […] [1] [%] | Ratio [2] [µg/mL] | further results |
| --- | --- | --- | --- |
| COc1ccc(Cn2cnc3c(-c4ccco4)nc(N(C)C)nc32)cc1 | 34 |  |  |
| COc1ccc(Cn2cnc3c(-c4ccco4)nc(Cl)nc32)cc1 |  | >26 | MIC [3]: > 32 µg/mL; MIC [4]: > 32 µg/mL |
| COc1ccc(Cn2cnc3c(-c4ccco4)nc(Oc4ccccc4)nc32)cc1 | 72 |  |  |
| COc1ccc(Cn2cnc3c(-c4ccco4)nc(SC)nc32)cc1 |  | 3.9 | IC50 [5]: 3.05 µg/mL (≈ 8.65 µM) |
| COc1ccc(Cn2cnc3c(-c4ccco4)ncnc32)cc1 |  | >40 |  |
